Values after ≈ are worked out from the molar mass of the structure shown.
Experiments:
Enterococcus faecalis [1] = assay: Antibacterial activity against vancomycin resistant Enterococcus faecalis 51575 assessed as inhibition of bacterial growth measured after 24 hrs; type: functional
Enterococcus faecium [2] = assay: Antibacterial activity against Enterococcus faecium 35667 assessed as inhibition of bacterial growth measured after 24 hrs; type: functional
Enterococcus faecium [3] = assay: Antibacterial activity against vancomycin resistant Enterococcus faecium 700221 assessed as inhibition of bacterial growth measured after 24 hrs; type: functional
Staphylococcus aureus [4] = assay: Antibacterial activity against Staphylococcus aureus 29213 assessed as inhibition of bacterial growth measured after 24 hrs; type: functional
Staphylococcus aureus [5] = assay: Antibacterial activity against Methicillin resistant Staphylococcus aureus 43300 assessed as inhibition of bacterial growth measured after 24 hrs; type: functional
Enterococcus faecalis [6] = assay: Antibacterial activity against Enterococcus faecalis 29212 assessed as inhibition of bacterial growth measured after 24 hrs; details: Enterococcus faecalis, 29212, 24 h
Escherichia coli = assay: Antibacterial activity against Escherichia coli JW5503 delta tolC mutant assessed as inhibition of bacterial growth measured after 24 hrs; details: JW5503, 24 h
[7] = Efflux ratio of MIC for Escherichia coli 25922 to MIC for Escherichia coli JW5503; type: functional
Summary of the method: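 Ratio of the MIC against wild-type E. coli ATCC 25922 to the MIC against the tolC deletion mutant JW5503. Both MICs were read after 24 h, n = 3. Not determined when the MIC was >50 μM for both strains.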

| SMILES | MIC (Enterococcus faecalis [1]) | MIC (Enterococcus faecium [2]) | MIC (Enterococcus faecium [3]) | MIC (Staphylococcus aureus [4]) | MIC (Staphylococcus aureus [5]) | MIC (Enterococcus faecalis [6]) | MIC (Escherichia coli) | Ratio [7] |
| --- | --- | --- | --- | --- | --- | --- | --- | --- |
| CC(=O)NC[C@H]1CN(c2ccc(-c3ccc(OC(=O)c4ccc(B(O)O)cc4)cc3)c(F)c2)C(=O)O1 | > 50 µM | > 50 µM | > 50 µM | > 50 µM | > 50 µM | > 50 µM | > 50 µM | – |
| CC(=O)NC[C@H]1CN(c2ccc(-c3cccc(COC(=O)c4ccc(B(O)O)cc4)c3)c(F)c2)C(=O)O1 | 0.39 µM (≈ 0.197 µg/mL) | 0.78 µM (≈ 0.395 µg/mL) | 0.78 µM (≈ 0.395 µg/mL) | 0.78 µM (≈ 0.395 µg/mL) | 0.78 µM (≈ 0.395 µg/mL) | 0.78 µM (≈ 0.395 µg/mL) | 3.13 µM (≈ 1.58 µg/mL) | > 16 |
| O=C(O)c1ccc(B(O)O)cc1 | > 50 µM | > 50 µM | > 50 µM | > 50 µM | > 50 µM | > 50 µM | > 50 µM | – |
| CC(=O)NCC1CN(c2ccc(-c3ccc(COC(=O)c4ccc(B(O)O)c(F)c4)cc3)c(F)c2)C(=O)O1 (stereo not drawn) | 0.78 µM (≈ 0.409 µg/mL) | 1.56 µM (≈ 0.818 µg/mL) | 1.56 µM (≈ 0.818 µg/mL) | 1.56 µM (≈ 0.818 µg/mL) | 1.56 µM (≈ 0.818 µg/mL) | 1.56 µM (≈ 0.818 µg/mL) | 12.5 µM (≈ 6.55 µg/mL) | > 4 |
| CC(=O)NC[C@H]1CN(c2ccc(-c3ccc(COC(=O)c4cccc(B(O)O)c4)cc3)c(F)c2)C(=O)O1 | 0.78 µM (≈ 0.395 µg/mL) | > 50 µM | > 50 µM | 1.56 µM (≈ 0.79 µg/mL) | 0.78 µM (≈ 0.395 µg/mL) | > 50 µM | 3.13 µM (≈ 1.58 µg/mL) | > 16 |
| O=C(O)c1cn(C2CC2)c2cc(N3CCNCC3)c(F)cc2c1=O [CIPROFLOXACIN] | 3 µM (≈ 0.994 µg/mL) | – | – | 1.5 µM (≈ 0.497 µg/mL) | – | – | – | – |
| CC(=O)NCC1CN(c2ccc(-c3ccc(COC(=O)c4ccc(B(O)O)cc4F)cc3)c(F)c2)C(=O)O1 (stereo not drawn) | 1.56 µM (≈ 0.818 µg/mL) | 1.56 µM (≈ 0.818 µg/mL) | 1.56 µM (≈ 0.818 µg/mL) | 1.56 µM (≈ 0.818 µg/mL) | 1.56 µM (≈ 0.818 µg/mL) | 1.56 µM (≈ 0.818 µg/mL) | 25 µM (≈ 13.1 µg/mL) | > 2 |
| CC(=O)NC[C@H]1CN(c2ccc(-c3ccc(CN)cc3)c(F)c2)C(=O)O1 | 1.56 µM (≈ 0.558 µg/mL) | 0.78 µM (≈ 0.279 µg/mL) | 1.56 µM (≈ 0.558 µg/mL) | 3.13 µM (≈ 1.12 µg/mL) | 3.13 µM (≈ 1.12 µg/mL) | 1.56 µM (≈ 0.558 µg/mL) | 6.25 µM (≈ 2.23 µg/mL) | > 8 |
| CC(=O)NC[C@H]1CN(c2ccc(-c3ccc(O)cc3)c(F)c2)C(=O)O1 | 0.39 µM (≈ 0.134 µg/mL) | 0.78 µM (≈ 0.269 µg/mL) | 0.39 µM (≈ 0.134 µg/mL) | 0.78 µM (≈ 0.269 µg/mL) | 0.78 µM (≈ 0.269 µg/mL) | 0.39 µM (≈ 0.134 µg/mL) | 1.56 µM (≈ 0.537 µg/mL) | > 32 |
| CC(=O)NC[C@H]1CN(c2ccc(-c3ccc(CNC(=O)c4ccc(B(O)O)cc4)cc3)c(F)c2)C(=O)O1 | 0.39 µM (≈ 0.197 µg/mL) | 0.39 µM (≈ 0.197 µg/mL) | 0.39 µM (≈ 0.197 µg/mL) | 0.78 µM (≈ 0.394 µg/mL) | 0.78 µM (≈ 0.394 µg/mL) | 0.39 µM (≈ 0.197 µg/mL) | 0.78 µM (≈ 0.394 µg/mL) | > 64 |
| CC(=O)NC[C@H]1CN(c2ccc(-c3ccc(CNC(=O)c4cccc(B(O)O)c4)cc3)c(F)c2)C(=O)O1 | 0.39 µM (≈ 0.197 µg/mL) | 0.78 µM (≈ 0.394 µg/mL) | 0.78 µM (≈ 0.394 µg/mL) | 0.78 µM (≈ 0.394 µg/mL) | 0.78 µM (≈ 0.394 µg/mL) | 0.39 µM (≈ 0.197 µg/mL) | 0.78 µM (≈ 0.394 µg/mL) | > 64 |
| CC(=O)NCC1CN(c2ccc(-c3ccc(COC(=O)c4ccc(B(O)O)cc4Cl)cc3)c(F)c2)C(=O)O1 (stereo not drawn) | 3.13 µM (≈ 1.69 µg/mL) | 3.13 µM (≈ 1.69 µg/mL) | 3.13 µM (≈ 1.69 µg/mL) | 3.13 µM (≈ 1.69 µg/mL) | 3.13 µM (≈ 1.69 µg/mL) | 3.13 µM (≈ 1.69 µg/mL) | 25 µM (≈ 13.5 µg/mL) | > 2 |
| CC(=O)NC[C@H]1CN(c2ccc(-c3ccc(COC(=O)c4ccc(B(O)O)cc4)cc3)c(F)c2)C(=O)O1 | 0.39 µM (≈ 0.197 µg/mL) | 0.78 µM (≈ 0.395 µg/mL) | 0.39 µM (≈ 0.197 µg/mL) | 0.78 µM (≈ 0.395 µg/mL) | 0.78 µM (≈ 0.395 µg/mL) | 0.78 µM (≈ 0.395 µg/mL) | 3.13 µM (≈ 1.58 µg/mL) | > 16 |
| CC(=O)NC[C@H]1CN(c2ccc(N3CCOCC3)c(F)c2)C(=O)O1 [LINEZOLID] | 6.25 µM (≈ 2.11 µg/mL) | 12.5 µM (≈ 4.22 µg/mL) | 6.25 µM (≈ 2.11 µg/mL) | 6.25 µM (≈ 2.11 µg/mL) | 6.25 µM (≈ 2.11 µg/mL) | 6.25 µM (≈ 2.11 µg/mL) | 75 µM (≈ 25.3 µg/mL) | > 1 |
| CC(=O)NCC1CN(c2ccc(-c3ccc(COC(=O)c4ccc(B(O)O)cc4)cc3)c(F)c2)C(=O)O1 (stereo not drawn) | 1.56 µM (≈ 0.79 µg/mL) | 3.23 µM (≈ 1.64 µg/mL) | 1.56 µM (≈ 0.79 µg/mL) | 3.13 µM (≈ 1.58 µg/mL) | 1.56 µM (≈ 0.79 µg/mL) | 3.13 µM (≈ 1.58 µg/mL) | 6.25 µM (≈ 3.16 µg/mL) | > 8 |
| CC(=O)NC[C@H]1CN(c2ccc(-c3cccc(CO)c3)c(F)c2)C(=O)O1 | 3.13 µM (≈ 1.12 µg/mL) | 1.56 µM (≈ 0.559 µg/mL) | 1.56 µM (≈ 0.559 µg/mL) | 3.13 µM (≈ 1.12 µg/mL) | 1.56 µM (≈ 0.559 µg/mL) | 1.56 µM (≈ 0.559 µg/mL) | 3.13 µM (≈ 1.12 µg/mL) | > 16 |
| CC(=O)NCC1CN(c2ccc(-c3ccc(COC(=O)c4ccc(B(O)O)c(Cl)c4)cc3)c(F)c2)C(=O)O1 (stereo not drawn) | 1.56 µM (≈ 0.844 µg/mL) | 1.56 µM (≈ 0.844 µg/mL) | 1.56 µM (≈ 0.844 µg/mL) | 1.56 µM (≈ 0.844 µg/mL) | 1.56 µM (≈ 0.844 µg/mL) | 1.56 µM (≈ 0.844 µg/mL) | 25 µM (≈ 13.5 µg/mL) | > 2 |
| CC(=O)NCC1CN(c2ccc(-c3ccc(COC(=O)c4ccccc4)cc3)c(F)c2)C(=O)O1 (stereo not drawn) | 3.13 µM (≈ 1.45 µg/mL) | 6.25 µM (≈ 2.89 µg/mL) | 3.13 µM (≈ 1.45 µg/mL) | 3.13 µM (≈ 1.45 µg/mL) | 3.13 µM (≈ 1.45 µg/mL) | 3.13 µM (≈ 1.45 µg/mL) | > 50 µM | – |
| CC(=O)NC[C@H]1CN(c2ccc(-c3ccc(CO)cc3)c(F)c2)C(=O)O1 | 0.78 µM (≈ 0.28 µg/mL) | 0.78 µM (≈ 0.28 µg/mL) | 0.78 µM (≈ 0.28 µg/mL) | 1.56 µM (≈ 0.559 µg/mL) | 0.78 µM (≈ 0.28 µg/mL) | 0.78 µM (≈ 0.28 µg/mL) | 1.56 µM (≈ 0.559 µg/mL) | > 32 |

Reference: ChEMBL document CHEMBL4818993, “Installation of an aryl boronic acid function into the external section of N-aryl-oxazolidinones: Synthesis and antimicrobial evaluation” (2021)
